Compounds with a hit are over-represented: about 4% of the library has one in this group of screens.
INS promoter inh = TRM-6 insulin promoter activity inhibition; inhibition, % at 2 µM; 0.9% of 130,000 active; AID 1273; TRM-6 cells (human fetal islet line), insulin promoter-eGFP reporter, imaging; reporter expression induced with tamoxifen;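 active = inhibition above the mean plus 3 SD, with well images judged a real hit on visual review, cut at about 60% in these data, passing the limit was not always enough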
RAM inhibit = blocks the yeast RAM network; S. cerevisiae dse1pr::URA3 reporter, 5-FOA growth OD615, 2 d; analog-sensitive cbk1-as2 kinase mutant strain; inhibition, % at 50 µM; 1.8% of 190,000 active; AID 868;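 active = inhibition above a set limit, 3 SD over mean compound inhibition, cut at about 8.4% in these data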;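 also: 0% = DMSO-only wells with no growth and 100% = 10 µM 1-NA-PP1 full growth; inhibition rescues growth on 5-FOA so higher OD means more RAM inhibition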
Mdm2 ligase inh = blocks human Mdm2 ubiquitin ligase activity; cell-based MDM2 ubiquitination luciferase reporter, 2 h; 0 = plate control, 100 = twice control, blank-subtracted; signal enhancement, % at 5 µM; 0.11% of 210,000 active; AID 1230;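 active = signal enhancement of 30% or more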;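 also: luminescence tracks abundance of the self-degrading MDM2-luciferase fusion protein; higher signal means inhibition of MDM2 E3 ligase activity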
Target sequence (Q00987 whole entry, looked up, the tested form may be a part): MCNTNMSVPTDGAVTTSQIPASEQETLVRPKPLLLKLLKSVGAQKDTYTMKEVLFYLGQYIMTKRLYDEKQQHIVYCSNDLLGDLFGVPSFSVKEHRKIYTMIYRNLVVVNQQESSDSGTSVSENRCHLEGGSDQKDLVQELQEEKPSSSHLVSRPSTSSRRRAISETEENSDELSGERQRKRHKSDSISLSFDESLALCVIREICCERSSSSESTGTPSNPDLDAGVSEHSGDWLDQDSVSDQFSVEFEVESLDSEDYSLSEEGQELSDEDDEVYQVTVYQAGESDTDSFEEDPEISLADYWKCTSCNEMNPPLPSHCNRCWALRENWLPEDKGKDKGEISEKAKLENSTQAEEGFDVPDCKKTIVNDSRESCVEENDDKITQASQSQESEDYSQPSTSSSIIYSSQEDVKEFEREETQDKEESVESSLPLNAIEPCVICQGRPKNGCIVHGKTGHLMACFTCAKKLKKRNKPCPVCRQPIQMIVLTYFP
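Timing – 2 h compound exposure at 37 °C · Assay system – mammalian cells stably expressing self-ubiquitinating, self-degrading MDM2 E3–luciferase fusion · Amount – 2000 cells seeded into each well · Measure – % luminescence enhancement versus blank-corrected plate control mean · Measured by – SteadyLite luminescence, 15 min reagent step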
BB579 growth dn = reduces growth of yeast BB579 in restrictive medium. S. cerevisiae BB579 growth, OD615, 48 h. inhibition, % at 10 µM. 0.51% of 140,000 active;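 active = inhibition above a set limit, 3 SD over the mean compound inhibition, cut at about 44% in these data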
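System: DeaD yeast strain BB579; buffer or medium: CSMM-D dextrose restrictive medium; technique: OD at 615 nm; schedule: 4 h cell preincubation, 48 h compound exposure, 30 °C humidified; doses: single 10 µM dose; controls: amphotericin B 10 µg/mL, positive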
Measles CPE = protection of cells from measles virus. Measles virus-infected cells, CPE protection, absorbance. protection (pct of control), % at 4 µM. 1.5% of 140,000 active. AID 841; in the data active = protection mostly above about 24%, no sharp cut-off; inactive = mostly below about 26%
Yeast lifespan up = extends the lifespan of yeast; S. cerevisiae growth with nicotinamide, OD615; deaD strain in restrictive glucose medium; inhibition of the nicotinamide effect, % at 10 µM; 0.68% of 130,000 active; AID 775;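 active = inhibition above a set limit, placed 3 SD over the median of all compounds, cut at about 26% in these data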;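 also: 0% = nicotinamide-treated wells and 100% = cells grown without nicotinamide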
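Assay system: engineered S. cerevisiae DeaD replicative-lifespan strain, galactose-grown log-phase cells; medium: restrictive CSMM-D dextrose medium; also added: nicotinamide, 1.5 mM, co-present with compound; schedule: 48 h compound exposure at 30 °C, humidified; detection: absorbance at 615 nm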
The depositor's hits bear a star; x = not tested or not shown.

SMILES	INS promoter inh	RAM inhibit	Mdm2 ligase inh	BB579 growth dn	Measles CPE	Yeast lifespan up
C=CCN(CC=C)c1nc2ccccc2nc1C(C#N)C(=O)OC(C)C (stereo not given)	-46.9	0.9	-8.9	-33.8	2.5	36.1*
N#Cc1ccc(C(=O)Nc2ccc([N+](=O)[O-])cc2)c(F)c1	x	4.1	7.0	x	x	x
CCOC(=O)c1c(O)c2ccccc2n(-c2ccccc2)c1=O	3.1	0.0	-7.7	-9.1	14.6	17.4
CCOC(=O)c1ccc(N=c2sc(C(=O)OC)cc(=O)n2Cc2ccco2)cc1	x	8.6*	-5.5	-13.1	8.8	-4.3
OCCCNc1nc(-c2ccc(Cl)cc2)nnc1-c1ccc(Br)cc1	-15.4	1.2	-14.2	-35.5	13.2	-1.8
CCN(CC)S(=O)(=O)c1ccc(N2CCOCC2)c(NC(=O)CC(C)(C)C)c1	x	x	-12.9	x	x	x
CCOc1ccc(C2=Nc3ccc(Br)cc3C(c3ccc(N4CCOCC4)cc3)=NN2)cc1	x	10.1*	-3.9	-25.0	10.5	-0.4
Cn1c(=O)c(=O)n(C)c2cc(S(=O)(=O)N3CCN(Cc4ccccc4)CC3)ccc21	x	0.8	4.6	-16.7	10.0	87.9*
COc1ccc(CN2CCC(CO)(Cc3cccc(C(F)(F)F)c3)CC2)cc1Cn1cccn1	x	2.9	13.4	x	x	x
CCN(CC)CCN(C(=O)c1ccc(S(=O)(=O)N2CCCCC2)cc1)c1nc2cc3c(cc2s1)OCO3	75.0*	-1.1	-10.0	x	x	x
COc1ccc2c(c1)nc(SCC(O)c1ccccc1)n2C (stereo not given)	13.3	0.2	-2.4	x	x	x
CCCc1[nH]nc2c1C(c1cc(OC)cc(OC)c1)C(C#N)=C(N)O2 (stereo not given)	10.7	-1.0	-5.0	5.7	83.2*	-1.3
O=c1c(-c2ccccc2)nc(-c2ccccc2)cn1O	16.1	0.8	-18.0	48.8*	18.7	-4.3
CCCC[C@H](CN(N=O)[C@@H](Cc1ccccc1)CN(C)N=O)N(CCc1ccccc1)N=O	x	8.9*	x	x	x	x
CC(Oc1ccc(-c2ccccc2)c(F)c1)c1ccn(S(=O)(=O)c2ccc(F)cc2)n1 (stereo not given)	-41.7	9.4*	-19.9	-26.8	4.0	1.1
O=C(O)c1cccc(S(=O)(=O)Nc2cc(Cl)ccc2Cl)c1	x	x	6.8	x	x	x
CN(Cc1ccccc1)C(=O)CSc1nnc(-c2ccco2)n1-c1ccccc1	x	2.5	-15.0	-40.7	15.3	-0.9
COc1ccc(N(C)S(=O)(=O)c2cccc(C(=O)Nc3nc4ccccc4[nH]3)c2)cc1	71.4*	3.5	-11.3	x	x	x
Cc1ccc(OCC(=O)N2CCCCCC2)c(C)c1	-44.1	0.0	9.8	-22.6	24.6	-10.7
Cc1cc(C)c2c(c1)-c1c(ssc1=S)C(C)(C)N2C(=O)CN1C(=O)c2ccccc2C1=O	-41.7	11.2*	-6.2	-33.4	10.3	-1.2
CC(N)(C(=O)O)c1cccc(OCc2cccc(Cl)c2)c1 (stereo not given)	x	x	-13.3	x	x	x
Cc1ccc(S(=O)(=O)/C(C#N)=C/c2c(N3CCCCC3)nc3ccccn3c2=O)cc1	x	x	0.6	x	x	x
COc1ccc2c(c1OC)C(=O)OC2C1c2c(cc3c(c2OC)OCO3)CCN1C (stereo not given)	-19.1	2.2	4.9	-45.6	38.1	4.9
COC(=O)c1ccccc1NC(=O)CC#N	-32.1	-0.1	22.1	-0.1	8.6	-11.8
CCS(=O)(=O)c1ccc2oc(SCC(=O)NC(C)C3CC4CCC3C4)nc2c1 (stereo not given)	15.6	0.9	-6.7	-29.9	1.8	-4.2
SMILES	INS promoter inh	RAM inhibit	Mdm2 ligase inh	BB579 growth dn	Measles CPE	Yeast lifespan up
O=C(NCc1ccco1)c1cc([N+](=O)[O-])cc([N+](=O)[O-])c1	66.7*	-0.3	-39.6	-36.0	4.3	4.2
Cn1c(=O)c(=O)n(C)c2cc(S(=O)(=O)N3CCN(c4ccc(F)cc4)CC3)ccc21	16.7	0.9	-10.9	-1.3	4.1	5.9
O=C(/C=C/c1ccc(F)cc1)NC(=S)NC1CCCCC1	x	x	-1.1	x	x	x
O=[N+]([O-])c1cc(/C=N/n2c(-c3cccnc3)n[nH]c2=S)ccc1Cl	-93.3	3.6	-9.9	-25.3	28.6*	3.2
COc1ccc(CNC(=O)C2CCC(CNc3nc(=S)[nH]c4ccccc34)CC2)cc1 (stereo not given)	42.9	1.0	-8.9	x	x	x
N#C/C(=N\Nc1ccccc1)C(=N)N1CCOCC1	-33.3	3.4	x	-40.6	74.0*	-2.3
